# A selection: hits, their analogues and other compounds. The true share with any hit is near 1.9%.
# b-catenin transl – beta-catenin nuclear translocation modulation; HeLa beta-catenin nuclear translocation, immunofluorescence imaging; nuclear translocation activity, % at 5 µM; actives 0.3% (n = 190,000); AID 1665;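 active = nuclear translocation activity above 50% at 5 µM, with a well cell count of 50 or more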;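 note: per-cell ratio of nuclear to cytoplasmic median beta-catenin stain intensity; plate controls were DMSO negative control for no effect and GSK-3 inhibitor IX positive control for full effect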
#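 Signal – beta-catenin immunofluorescence imaging with DAPI · Test system – human HeLa cell line · Dosing – 5 µM primary single dose, 0.1% DMSO, 0.02–20 µM confirmation series · Measure – % activation, nuclear-to-cytoplasmic median beta-catenin signal ratio per cell · Incubation – 24 h compound exposure at 37°C, 5% CO2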
# MT stabilizer – microtubule stabilization, imaging screen; % tubulin-high responders, % at 10 µM; HeLa tubulin immunostaining HCS, 24 h; share of cells brighter than vehicle mean+2SD; AID 2205; actives 0.83% (n = 200,000);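 active = plate Z-score above 3 for both tubulin-high and condensed-nucleus cell shares, with cell loss under 80%, at 10 µM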;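 note: anti alpha tubulin signal scored within the nucleus-defined area of each cell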
# ROMK primary – modulators of human ROMK potassium channel; P48048; Tet-inducible ROMK, thallium flux fluorescence; actives lie on both sides; B-score at 10 µM; actives 2% (n = 130,000);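 active = signal ratio slope over the read window, or its plate-corrected B-score, at least 3 SD from the plate mean, either direction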;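 note: B-score of the F/F0 ratio slope over 7 to 12 s after thallium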
# Target sequence (P48048 whole entry, looked up): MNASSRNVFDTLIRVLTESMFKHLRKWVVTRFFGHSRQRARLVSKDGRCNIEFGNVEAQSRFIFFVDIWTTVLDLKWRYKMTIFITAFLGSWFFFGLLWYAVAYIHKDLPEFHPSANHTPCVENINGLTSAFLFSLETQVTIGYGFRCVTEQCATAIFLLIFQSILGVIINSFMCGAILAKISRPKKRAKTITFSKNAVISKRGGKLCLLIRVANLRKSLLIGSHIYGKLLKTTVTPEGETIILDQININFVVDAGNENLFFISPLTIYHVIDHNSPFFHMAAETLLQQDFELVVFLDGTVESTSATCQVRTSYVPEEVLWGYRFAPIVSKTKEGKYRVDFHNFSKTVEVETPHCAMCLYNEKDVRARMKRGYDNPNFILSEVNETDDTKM
# Active calls of the source: *; . = not tested or not shown.
SMILES,b-catenin transl,MT stabilizer,ROMK primary
Cc1ccc(S(=O)(=O)N2CCN(CC(=O)N/N=C\c3ccc(Cl)c([N+](=O)[O-])c3)CC2)cc1,0,4,0.053
CCCn1c(NC(=O)c2ccccc2)nc2ccccc21,-3,2,.
Cn1ncc(N=Cc2c(O)ccc3ccccc23)c1C(=O)Nc1cccc(Cl)c1,9,15*,-2.8
Cc1nc(NC(=O)c2ccccc2)sc1Cc1ccc2c(c1)OCO2,.,11*,0.058
N#C/C(=C\c1ccc(Cl)cc1)c1nc(-c2ccco2)cs1,2,4,0.61
COc1ccc(/C=C/C(=O)OCC(=O)NC(=O)NC(C)(C)C)cc1,-3,2,-1.5
Cc1ccc(SCCNC(=O)/C=C/c2ccc(Cl)cc2)cc1,0,3,0.11
C#CCOc1ccc(C2C3=C(COC3=O)Nc3cc4c(cc32)OCO4)cc1OC (centres undefined),61*,2,.
N=C1S/C(=C\c2ccc(-c3cccc(Cl)c3)o2)C(=O)N1c1nccs1,2,4,.
O=C(N/N=C\c1cn(-c2ccccc2)nc1-c1ccccc1)c1ccc2c(c1)OCO2,0,3,.
CCC1=NN2C(=N)/C(=C\c3cccn3-c3ccc(OC)cc3)C(=O)N=C2S1,-2,2,0.68
O=C(NC1CC1)C1=C[C@@H](c2coc3ccccc3c2=O)C[C@@H](OCCCCO)O1,0,.,.
Cn1cc(C(=O)NCc2cccs2)c(=O)c2cc(S(=O)(=O)N3CCCC3)ccc21,-2,4,-0.34
Cc1cc2oc(=O)cc(CN3CCN(S(=O)(=O)c4cccs4)CC3)c2cc1C,0,4,.
CCOC(=O)c1sc2nccc(OC)c2c1N=CNOC,0,4,0.11
O=C(CCn1c(=O)c2sccc2n(CC(=O)OCc2ccccc2)c1=O)NCc1ccccc1,-3,2,-0.23
COCC(C)Nc1nc(C)c(C(C)=O)s1 (centres undefined),-1,3,0.086
O=C(NC1CCCCC1)c1ccc(CNc2ccccc2)o1,-4,4,.
O=C(N/N=C/c1c[nH]c2ccccc12)c1cc(-c2cccc3ccccc23)n[nH]1,42,27*,.
CCc1ccc(/C=C(/C#N)C(N)=S)s1,-3,2,-1.3
CCN(CC)C(=S)NC(=O)c1ccc(Cl)cc1Cl,0,2,1.4
O=S(=O)(c1ccc2nc(-c3ccccc3)[nH]c2c1)N1CCN(c2ccc(Cl)cc2)CC1,-3,16*,-0.17
Cc1cc(NC(=O)C2CCCCC2)ccc1NC(=O)c1ccccc1Cl,-2,3,1.3
CCn1c(COc2c(C)cccc2C)nnc1SCC(=O)N1CCN(c2ccccc2)CC1,-2,2,.
Nc1ccc(OC(=O)Nc2ccc(O)cc2)cc1,-1,.,-0.17
SMILES,b-catenin transl,MT stabilizer,ROMK primary
O=[N+]([O-])c1cc([N+](=O)[O-])c2c(=Nc3ccccc3)n(-c3ccccc3)n(O)c2c1,1,4,1.1
COc1cc(OC)c(C2=NOC(C(=O)NCc3ccc4c(c3)OCO4)C2)cc1Cl (centres undefined),.,23*,.
CCCC1=[N+](CC(=O)c2ccc(Br)cc2)CCn2cccc21,9,.,.
COc1ccc(-c2nc3ccccc3c(C(=O)Nc3ccc(S(=O)(=O)Nc4cc(C)on4)cc3)c2C)cc1,1,25,4.2*
COc1cc2oc3ccccc3c2cc1N(CC(=O)N1CCCCC1)S(=O)(=O)c1ccc(C)cc1,0,3,-4.9*
COc1ccc(C(=O)c2ccc(OC)c(OC)c2)cc1OC,.,4,0.19
COc1ccc(CCNC(=O)Cn2c([N+](=O)[O-])cnc2C)cc1OC,2,4,-0.013
COCCN(C(=O)Cc1cccs1)C(C(=O)NC1CCCC1)c1cc(OC)c(OC)c(OC)c1 (centres undefined),1,2,.
C/C(=N\NC(=O)CC1N=C(Cc2ccccc2)NNC1=O)c1ccc(Br)cc1 (centres undefined),0,.,.
COc1ccc(C(=O)NC(=S)Nc2cccc(S(=O)(=O)N3CCOCC3)c2)cc1,0,22*,2.1
CCOC(=O)C1=C(C)NC(C)=C(C(=O)OCC)C1c1cc2ccc(C)cc2[nH]c1=O,.,45*,0.02
COc1cc(CN2CCN(c3cccc(Cl)c3)CC2)cc(OC)c1OC,-2,46*,0.71
CC1CCCC(NC(=O)CN(C)S(=O)(=O)c2cccc3cccnc23)C1C (centres undefined),-1,4,.
CCCCCCCCCCn1c2c(c(=N)c3c1CCC3)CCC2,3,74,.
CC1C/C(=C\c2cccnc2)C(=O)/C(=C/c2cccnc2)C1 (centres undefined),0,32*,-6.1*
COc1cccc(C2=CC(c3cccc(OC)c3OC(F)F)n3nnnc3N2)c1 (centres undefined),0,4,.
O=C(CCc1nnc(CCCCc2ccccc2)o1)NCCN1CCCCC1=O,1,1,-0.0087
CN1CCN(CC(=O)Nc2cc(N(C)C)nc3ccccc23)CC1,1,2,0.027
Brc1ccc(C2=Nn3c(nnc3-c3n[nH]c4c3CCC4)SC2)cc1,146*,34*,.
CCOc1ccc(NS(=O)(=O)c2cnc(Cl)c(Cl)c2)cc1,4,16*,-0.013
CCN(CC)CC(=O)Nc1ccc2c(c1)Nc1ccccc1CC2,19,31*,0.016
Cc1cccc(C(=O)NC(=S)NNC(=O)c2ccc(Cl)cc2)c1,-3,1,5.3*
Nc1c(C(=O)Nc2ccc(S(=O)(=O)N3CCCC3)cc2)sc2nc3cc4c(cc3cc12)CCC4,2,28*,.
COc1cc(NC(=O)COc2ccc(Cl)cc2)ccc1NC(=O)C(C)C,1,.,.
Cc1ccccc1C(=O)N/N=C1\SCC(=O)N1Cc1ccco1,0,3,-1.1
SMILES,b-catenin transl,MT stabilizer,ROMK primary
COC(=O)c1c(NC(=O)CCC(=O)O)sc(Cc2ccccc2)c1C,0,.,1.5
Cc1nc2c(N=Nc3ccccc3F)c(N)nn2c(N)c1C#N,0,7,-0.76
COc1ccc(-c2nc(SCC(=O)Nc3nccs3)c(-c3ccc(Cl)cc3)[nH]2)cc1,0,15*,-0.017
COc1ccc(OC)c(C2=NOC(C(=O)Nc3cc(C)on3)C2)c1 (centres undefined),0,.,.
O=C(c1ccccn1)N(c1ccccc1)C1(C(=O)NC2CCCCC2)CCCCC1,1,2,0.92
CCOC(=O)c1c(C)c(C(=O)Nc2ccccc2)c(C)n1CC,-4,6,0.38
O=C(CCl)NC1(C(F)(F)F)C(=O)Nc2c1c(=O)[nH]c(=O)n2-c1ccccc1 (centres undefined),1,.,.
CCOc1ccc(NC(=O)C2CC(=O)OC2c2ccccc2)cc1 (centres undefined),1,2,-1.3
C=CCCC(=O)Nc1nc(C)c(-c2csc(Nc3ccccc3OC)n2)s1,56*,36,.
CCOC(=O)c1ccccc1NS(=O)(=O)c1ccc(C)cc1,.,26*,0.19
CC(=O)N1CCN(c2nc(N)c(C#N)c(CC#N)c2C#N)CC1,-1,.,.
c1cc2c3c(cccc3c1)C(N1CCCCCC1)=N2,1,3,-2.1
COc1ccc(C2C=C(c3ccccc3)Nc3nc(NC(C)=O)nn32)cc1 (centres undefined),-2,1,-1.8
CC(=O)N(C)Cc1ccc(C(=O)CCl)cc1,-1,3,-0.0052
CC(=O)c1c(N2CCN(Cc3ccccc3)CC2)[nH]c(-c2ccccc2)nc1=S,-8,6,7.5*

# Bioassay records from PubChem.
